From the RNAGym collection of RNA variant scans (doi:10.1126/science.aae0568) come the findings set out here.

Variants at the floor of the assay were thinned out.

B1: tRNA (parent)
chain: GUUCCGUUGGCGUAAUGGUAACGCGUCUCCCUCCUAAGGAGAAGACUGCGGGUUCGAGUCCCGUACGGAACG

The data set covers variants of B1. The experiment in a line: yeast fitness relative to wild type (ratio to wild type); higher = fitter; tRNA-Arg(CCU), competitive growth, 37 C, YPD. An outline of the steps: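 Variants of the tRNA-Arg(CCU) gene were chemically synthesised with a 3% per-site mutation rate across 69 sites and placed at the native genomic locus in Saccharomyces cerevisiae. Six parallel replicates of the pooled strains were competed in YPD at 37°C for 24 hours, and gene amplicons from the start and end populations were read by 100-nucleotide paired-end sequencing. Darwinian fitness relative to wild type was derived from changes in genotype frequencies. Genotypes required ≥ 100 starting reads, and estimates < 0.5 were set to 0.5.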
On to C24U C33U C34G A40U G67A, for which the yeast fitness was found to be 0.541.

For the variant G25C A57U, the yeast fitness came out at 0.659. Next, C24U G41A C62A A69U: at most 0.5. The same measure for U26G G48A A57U: 0.598; for U26G C46A: 0.949; for G25C C29A G48A U53G: at most 0.5.

As for G25A U35C A43G, the yeast fitness was at most 0.5. The same measure for U26A C30U C31U A37C G48A: at most 0.5. As for C24G U59A, the yeast fitness was 0.552. Next, U26A C46G C61U: 0.699; U26A C49U A57U: at most 0.5. Next, U26A C31G A37G G63A: at most 0.5; G25A A43C U59C: 0.71. For the variant G25A C31U U64A, the yeast fitness came out at 0.642.

As to C24U U26C G58A, the yeast fitness was found to be 1.01. The same measure for U26A G50U: 0.805. The same measure for C24U G56A C60A: 0.594; for C24U U32C C46A A70U: 0.65.

For C24U C31U A40C A57C C61A G67A, the yeast fitness was at most 0.5.

As for C24U C49G G63A A69C, the yeast fitness is at most 0.5. In the case of G25A C34A A36C, the yeast fitness worked out at 0.587. Next, C24U U47A G48C U54G A65C: at most 0.5; C24G U35G G48C C66U: at most 0.5; C24U C30U: 0.744. Next, U26A C34U C49G: at most 0.5; U26C A36U A45U G52C A57U: at most 0.5. Next, U26G C27A: 0.647; C24U C46A A69G: 0.996; G25U U64G: 0.788. U26G G63C C66U: the yeast fitness was at most 0.5. Turning to U26G G51C, the yeast fitness amounted to 0.588. The same measure for U26G G50C A57G: 0.529. As to G25A C29U G51C A70U, the yeast fitness was at most 0.5. The same measure for C24U G48A G51A: 0.665; for C24U C55G: 0.638. Turning to C24U C55U, the yeast fitness is 0.854. For the variant G25A C29U C60A, the yeast fitness was 0.728. The same measure for G25A C29U C31G C55U G67C: at most 0.5; for G25A A36U C46G C62A A69C: at most 0.5; for G25C A37G A43C C55G G68A: at most 0.5. Next, C24U G41C: 0.847; C24U A70C: 1.04.

Take C24U A45C A69C: the yeast fitness is 0.619. The same measure for G25C A40C C62A: 0.675. Next, G25A A42U A57G: at most 0.5; G25A G58C A65G: 1.04; C24U U26C C27A A69U: at most 0.5.

Take G25C G44A A69U: the yeast fitness amounted to 0.622.

G25C C31U C46U: the yeast fitness worked out at 0.684. Next, U26C C30G A43U G50A: at most 0.5; U26C C29G A43U: at most 0.5.

In the case of C24G U64A C66A, the yeast fitness is at most 0.5. Next, C24U U26G C30U G39C G67A A69U: at most 0.5. G25C C60U C61A: the yeast fitness is at most 0.5. For the variant G25A A40G, the yeast fitness was 0.972.

As for G25U C60G, the yeast fitness was at most 0.5. Next, U26C C46A U47G G50A: 0.541. As for G25C A42G G68A, the yeast fitness turned out to be 0.621. Regarding C24U C29U C49G, the yeast fitness was at most 0.5.

Turning to C24U C30A A37G, the yeast fitness worked out at 0.593. Take G25A A42G G44C C49G A70U: the yeast fitness was at most 0.5. The same measure for U26C U53C A57U C66G: at most 0.5; for U26A A43U: 0.937. On to U26A A40C U64G, for which the yeast fitness was 0.538.

With C24U A65C, the yeast fitness was determined as 0.739. The same measure for C24U A42U G52C: 0.578. Next, U26G C66U: 0.862; G25C G51A U54A: 0.507.

As to G25A C30A C34A C49A C62G C66U A70G, the yeast fitness was determined as 0.712. Next, G25C C29A G48C C60A: at most 0.5; U26G C29A: 0.578; C24U U32A G38A A57U G68U: at most 0.5. As to U26A G39U A45C, the yeast fitness is at most 0.5. U26C C31U A43G G63A: the yeast fitness was found to be 0.611. As for G25A U28A C61U G67C, the yeast fitness is at most 0.5. As to G25C C31U A69U, the yeast fitness is 0.77.

For the variant G25A C29A C46G G51A, the yeast fitness was at most 0.5.

As to C24U G58A, the yeast fitness was found to be 0.988. The same measure for G25C U26G C60U C62G U64A A69U: at most 0.5; for C24G U54C G67C: at most 0.5; for G25A U32C: 0.832. In the case of U26C C30G C34U C49U, the yeast fitness came out at 0.51. The same measure for G25C U32G G41A: 0.565; for U26C C33G U59C: 0.515. The same measure for C24U A43U G56A: 0.837; for G25A C30U A36C: at most 0.5; for G25A C27G C61G: 0.574. Next, U26C C30G G67C: at most 0.5. With U26G C27U G56A A65C, the yeast fitness was at most 0.5. Next, G25C C29A G52A: 0.505; U26C A36U: 0.608. U26A U35G A37U A70G: the yeast fitness was at most 0.5. The same measure for G25A C30A A45G U64C: 0.984; for C24U G39C A70G: at most 0.5. The same measure for C24U C27G U32C A65U: at most 0.5.

For the variant G25A C34A A36C G51C, the yeast fitness was at most 0.5. As for U26A G58C C62U, the yeast fitness was found to be 0.659.

For G25C G50C, the yeast fitness came to 0.627. The same measure for U26A G56A: 1.02. C24U A43C: the yeast fitness stood at 0.786. Next, U26A C31A A45U: 0.563. The same measure for U26A A36C: at most 0.5; for U26A A40U: 0.809.

Regarding U26A C33A, the yeast fitness turned out to be 0.689. Next, U26A U28C C30G C62A: at most 0.5. In the case of G25C A36G G48A, the yeast fitness was 0.571. As to U26G A37U G51A, the yeast fitness was at most 0.5. Next, G25C A40C G68C: 0.645; G25A A43U C61A: 0.765; U26C G38C: 0.717. Take G25A C49A G68C: the yeast fitness was at most 0.5.

As to G25C U28C A69U, the yeast fitness is 0.532. For the variant U26C A36G A69C, the yeast fitness is 0.736. The same measure for C24U C49A G67A: 0.547. Consider C24U C49A G67C, for which the yeast fitness came to 0.527. Consider C24U C33G U59C U64A, for which the yeast fitness worked out at 0.686. Consider G25C U28A G51A, for which the yeast fitness was 0.604.

On to U26A C34A, for which the yeast fitness was found to be 0.592. Take C24G U59A A70U: the yeast fitness is at most 0.5. Turning to G25A G56C, the yeast fitness stood at 0.711.

As for G25A C30G, the yeast fitness is 0.636. Turning to G25A C30A, the yeast fitness is 0.836. Take C24U A57C C61U: the yeast fitness is at most 0.5. On to U26C C33G A36U A57U, for which the yeast fitness is at most 0.5.

As to C24U G41A C62A, the yeast fitness amounted to 0.605. The same measure for U26A G38C U47A C49A: at most 0.5; for U26C C30G A45U U53A C62U G68C: at most 0.5; for C24U A45G A69U: 0.888. For the variant C24U A37C G50C A69U, the yeast fitness is at most 0.5. G25C C27G U35C: the yeast fitness was at most 0.5. Next, U26A U28A C31U G56A C66G: at most 0.5.

Regarding G25A U28G C33G A45C, the yeast fitness is at most 0.5. The same measure for U26A C27A C31U: at most 0.5; for U26G G67C: 0.644; for U26A C30U A42C C46U A65G: 0.859.

Take G25A A36C: the yeast fitness was 0.52. The same measure for U26A C49U G56A: 0.706. Regarding U26C C61G G63A A69U, the yeast fitness is 0.532.

With C24U C49G, the yeast fitness was determined as 0.724. Turning to C24U U26G A36G A43G, the yeast fitness was at most 0.5. With G25A C27G C33G G39A C46U C61U A69U, the yeast fitness was at most 0.5.

U26G C33G G50C: the yeast fitness is at most 0.5.

Consider C24U C49G G56C G58A G67A, for which the yeast fitness is at most 0.5. Next, U26C C33G A36G A42C C49G G58C C62G: at most 0.5; U26C A45G: 0.966; C24U C30U A57C: at most 0.5. The same measure for U26A C31A A42G C55G A57C: at most 0.5; for G25C C29A G52A A65G: at most 0.5; for G25C C34U: 0.558. The same measure for C24U G25A C30U C46A A69U: 0.611. As to C24U C31A G56C, the yeast fitness amounted to 0.544.

U26A C27A U54C: the yeast fitness is at most 0.5. Next, G25A C31U G38C U54C: 0.654; C24U U53A C55A: 0.65; C24U G38A: 0.819. As to C24U G52A G56A, the yeast fitness amounted to 0.703. With G25C C33U U47G C49U G52C, the yeast fitness is at most 0.5.

As to C24U C60U, the yeast fitness was determined as 0.797.

On to G25C C33G C61G, for which the yeast fitness was at most 0.5. Next, U26C C61U: 0.956; G25C C27U C61G: 0.502; U26C A69C: 0.885.

For U26C C34U, the yeast fitness was determined as 0.716. On to C24U U54G, for which the yeast fitness came out at 0.577. In the case of G25A C29G G48A A69U, the yeast fitness was at most 0.5. The same measure for C24U C30G A45C C61G: 0.568. The same measure for G25C C33U C49A U53A G67A: at most 0.5.
